Results on 27 molecules are retold here after ChEMBL document CHEMBL1817553, “Synthesis and biological evaluation of Matijing-Su derivatives as potent anti-HBV agents” (Bioorg Med Chem, 2011).

For series [1], the system named is Hepatitis B virus. Briefly: Antiviral activity against HBV infected in human HepG2(2.2.15) cells assessed as inhibition of viral DNA replication by measuring HBsAg and HBeAg production after 9 days by EIA. It counts as functional, organism-based. To be noted: HepG2 2.2.15, 216 h. In a few lines: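 Confluent 2.2.15 cells in RPMI 1640 with 2% FBS received test compounds daily (medium changed daily) for 8 consecutive days in a second protocol. Cells in the 24-well protocol were seeded at 1.0 × 10⁵ cells/mL in MEM with 10% FBS for 24 h. They were then exposed to drug for 9 days, with medium changed every 3 days. Supernatant HBsAg/HBeAg was read by EIA at days 6 and 9, and the test was run twice.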

Series [2] can be described thus: Selectivity index, ratio of TC50 for human HepG2(2.2.15) cells to IC50 for HBV. The procedure, abridged: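 Calculated as TC50 (neutral red uptake in 2.2.15 cells) divided by IC50 (HBsAg/HBeAg inhibition by EIA in 2.2.15 cells).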
Series [3] is described as follows: Cytotoxicity against human HepG2(2.2.15) cells after 24 hours following 9 days of treatment by neutral red dye uptake assay. It counts as cell-based. Particulars: read-out: TC50. The procedure, abridged:
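2.2.15 cells grown to confluence were treated with compound as in the antiviral assay, with untreated controls on each plate. Toxicity was measured by neutral red uptake (absorbance 510 nm, relative to untreated cells) 24 h after 9 days of treatment, giving TC50.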

In series [4] the test system is Hepatitis B virus. The series can be described thus: Antiviral activity against HBV infected in human HepG2(2.2.15) cells assessed as inhibition of viral DNA replication by measuring HBsAg and HBeAg production at TC50 after 9 days by EIA. It counts as functional, organism-based.

SMILES strings stand for the structures. The source made the active and inactive calls. The rule behind the calls is not given here. Square brackets hold non-standard residues; d marks the D form. Peptide text beside a SMILES is read from it. * marks the point of attachment. Phe(4-NO2) = N[C@@H](Cc1ccc([N+](=O)[O-])cc1)C(=O)O; 4Abz = Nc1ccc(C(=O)O)cc1; Propionyl = CCC(=O)*; Bz = O=C(c1ccccc1)*; ClAc = O=C(CCl)*

The term IC50 denotes the concentration that inhibits the measured activity by half. In the case of `O=C(N[C@@H](Cc1ccccc1)C(=O)N[C@H](CO)Cc1ccccc1)c1ccc(CN2CCCC2)cc1`, the IC50 with Hepatitis B virus [1] stood at 14.1 µM. For the same molecule, the “Selectivity Index” value in series [2] worked out at 9.11. Besides, the CC50 at 216 h in series [3] is 128 µM.
As to `COC(=O)[C@H](Cc1ccccc1)NC(=O)[C@H](Cc1ccccc1)NC(=O)c1ccc(NC(=O)CCl)cc1` ({ClAc-4Abz}-Phe-Phe-OMe), the inhibition entry with Hepatitis B virus [4] was “inactive”. Moreover, the CC50 at 216 h in series [3] amounted to 223 µM.
Turning to `CN(C)Cc1ccc(C(=O)N[C@@H](Cc2ccccc2)C(=O)N[C@H](CO)Cc2ccccc2)cc1`, the IC50 in the series with Hepatitis B virus [1] came out at 15.8 µM. For the same molecule, the “Selectivity Index” value in series [2] is reported as 11.84. The CC50 at 216 h in series [3] came out at 188 µM.
For `CC(=O)Nc1ccc(C(=O)N[C@@H](Cc2ccc(O)cc2)C(=O)N[C@H](CO)Cc2ccccc2)cc1`, the inhibition result in the series with Hepatitis B virus [4] was “inactive”. Also, in series [3], the CC50 at 216 h is 749 µM.
Regarding `COC(=O)[C@H](Cc1ccccc1)NC(=O)[C@H](Cc1ccccc1)NC(=O)c1ccc(NC(=O)CN(C)C)cc1`, the inhibition result in the series with Hepatitis B virus [4] was “inactive”. Besides, the CC50 at 216 h in series [3] was determined as 111 µM.
Turning to `CN(C)CCOc1ccc(C(=O)N[C@@H](Cc2ccccc2)C(=O)N[C@H](CO)Cc2ccccc2)cc1`, the IC50 in the series with Hepatitis B virus [1] was 27.6 µM. Besides, the “Selectivity Index” value in series [2] is on record as 11.86. Further, in series [3], the CC50 at 216 h is 327 µM.
The matching figures for `CCOc1ccc(C[C@H](NC(=O)[C@H](Cc2ccccc2)NC(=O)c2ccccc2)C(=O)OC)cc1` (Bz-Phe-Tyr(Et)-OMe): 14 µM, 58.61 and 818 µM.
With `CCOc1ccc(C[C@H](NC(=O)[C@H](Cc2ccccc2)NC(=O)c2ccccc2)C(=O)O)cc1` (Bz-Phe-Tyr(Et)-OH), in the series with Hepatitis B virus [4], the inhibition result is “inactive”. The CC50 at 216 h in series [3] was 1010 µM.
Turning to `O=C(N[C@@H](Cc1ccc(O)cc1)C(=O)N[C@H](CO)Cc1ccccc1)c1ccncc1`, the inhibition entry in the series on Hepatitis B virus [4] is “inactive”. Besides, the CC50 at 216 h in series [3] came out at 612 µM.
In the case of `COC(=O)[C@H](Cc1ccc([N+](=O)[O-])cc1)NC(=O)[C@H](Cc1ccccc1)NC(=O)c1ccncc1`, the inhibition result with Hepatitis B virus [4] is “inactive”. In addition, the CC50 at 216 h in series [3] amounted to 812 µM.
Take `COC(=O)[C@H](Cc1ccc([N+](=O)[O-])cc1)NC(=O)[C@H](Cc1ccc(O)cc1)NC(=O)c1ccncc1`: the inhibition entry in the series on Hepatitis B virus [4] is “inactive”. The CC50 at 216 h in series [3] worked out at 238 µM.
Turning to `CCC(=O)Nc1ccc(C(=O)N[C@@H](Cc2ccccc2)C(=O)N[C@@H](Cc2ccc([N+](=O)[O-])cc2)C(=O)OC)cc1` ({Propionyl-4Abz}-Phe-[Phe(4-NO2)]-OMe), the IC50 with Hepatitis B virus [1] is 4.37 µM. Further, the “Selectivity Index” value in series [2] is 33.53. Besides, in series [3], the CC50 at 216 h turned out to be 147 µM.
Regarding `CC(=O)OC[C@H](Cc1ccccc1)NC(=O)[C@H](Cc1ccccc1)NC(=O)c1ccc(CN2CCOCC2)cc1`, in the series with Hepatitis B virus [4], the inhibition entry was “inactive”. Besides, the CC50 at 216 h in series [3] was determined as 609 µM.
As to `CCCCOc1ccc(C[C@H](NC(=O)[C@H](Cc2ccccc2)NC(=O)c2ccccc2)C(=O)[O-])cc1.[Na+]`, the IC50 in the series on Hepatitis B virus [1] is 64.6 µM. Moreover, in series [2], the “Selectivity Index” value is 15.2. For the same molecule, in series [3], the CC50 at 216 h worked out at 979 µM.
For `CC(=O)Nc1ccc(C(=O)N[C@@H](Cc2ccccc2)C(=O)N[C@H](CCl)Cc2ccccc2)cc1`, the 50% inhibitory concentration (IC50) in the series on Hepatitis B virus [1] came out at 0.71 µM. The “Selectivity Index” value in series [2] worked out at 42.26. Further, the CC50 at 216 h in series [3] is 30.1 µM.
As for `O=C(N[C@@H](Cc1ccccc1)C(=O)N[C@H](CO)Cc1ccccc1)c1ccc(CN2CCOCC2)cc1`, the IC50 with Hepatitis B virus [1] was found to be 13.9 µM. Also, the “Selectivity Index” value in series [2] turned out to be 11.25. Besides, in series [3], the CC50 at 216 h is 157 µM.
Regarding `COC(=O)[C@H](Cc1ccc(O)cc1)NC(=O)[C@H](Cc1ccccc1)NC(=O)c1ccc(NC(C)=O)cc1` (Ac-[4Abz]-Phe-Tyr-OMe), the IC50 with Hepatitis B virus [1] was 9.06 µM. Moreover, the “Selectivity Index” value in series [2] is 85.09. In addition, the CC50 at 216 h in series [3] was 771 µM.
On to `CCC(=O)Nc1ccc(C(=O)N[C@@H](Cc2ccccc2)C(=O)N[C@@H](Cc2ccccc2)C(=O)OC)cc1` ({Propionyl-4Abz}-Phe-Phe-OMe), for which the IC50 in the series on Hepatitis B virus [1] stood at 2.85 µM. For the same molecule, the “Selectivity Index” value in series [2] was 90.45. In addition, the CC50 at 216 h in series [3] worked out at 258 µM.
Take `CC(=O)OC[C@H](Cc1ccccc1)NC(=O)[C@H](Cc1ccccc1)NC(=O)c1ccc(CN(C)C)cc1`: the inhibition result with Hepatitis B virus [4] is “inactive”. For the same molecule, in series [3], the CC50 at 216 h was determined as 508 µM.
Turning to `CCCCOc1ccc(C[C@H](NC(=O)[C@H](Cc2ccccc2)NC(=O)c2ccccc2)C(=O)OC)cc1`, the IC50 in the series on Hepatitis B virus [1] worked out at 174 µM. Moreover, the “Selectivity Index” value in series [2] came out at 6.6. In addition, in series [3], the CC50 at 216 h stood at 1150 µM.
For the molecule `COC(=O)[C@H](Cc1ccccc1)NC(=O)[C@H](Cc1ccc(O)cc1)NC(=O)c1ccncc1`, the inhibition entry with Hepatitis B virus [4] is “inactive”. Further, the CC50 at 216 h in series [3] amounted to 219 µM.
As to `COC(=O)[C@H](Cc1ccccc1)NC(=O)[C@H](Cc1ccccc1)NC(=O)c1ccc(OCCN(C)C)cc1`, the 50% inhibitory concentration (IC50) in the series with Hepatitis B virus [1] amounted to 105 µM. In series [2], the “Selectivity Index” value was 4.74. The CC50 at 216 h in series [3] came out at 497 µM.
With `O=C(N[C@@H](Cc1ccccc1)C(=O)N[C@H](CO)Cc1ccccc1)c1ccncc1`, the half-inhibitory concentration (IC50) in the series with Hepatitis B virus [1] came to 28.9 µM. The “Selectivity Index” value in series [2] was determined as 7.39. Besides, the CC50 at 216 h in series [3] amounted to 214 µM.
In the case of `COc1ccc(C[C@H](NC(=O)[C@H](Cc2ccccc2)NC(=O)c2ccccc2)C(=O)[O-])cc1.[Na+]` (Bz-Phe-Tyr(Me)-OH), the IC50 with Hepatitis B virus [1] was 20.5 µM. Besides, the “Selectivity Index” value in series [2] is recorded as 8.99. The CC50 at 216 h in series [3] turned out to be 184 µM.
In the case of `COC(=O)[C@H](Cc1ccccc1)NC(=O)[C@H](Cc1ccccc1)NC(=O)c1ccncc1`, the inhibition result in the series on Hepatitis B virus [4] is “inactive”. In series [3], the CC50 at 216 h was 1060 µM.
On to `COC(=O)[C@H](Cc1ccccc1)NC(=O)[C@H](Cc1ccccc1)NC(=O)c1ccc(NC(=O)CN2CCCC2)cc1`, for which the inhibition result with Hepatitis B virus [4] is “inactive”. Further, the CC50 at 216 h in series [3] turned out to be 106 µM.
In the case of `COC(=O)[C@H](Cc1ccc(O)cc1)NC(=O)[C@H](Cc1ccccc1)NC(=O)c1ccncc1`, in the series on Hepatitis B virus [1], the concentration for half-maximal inhibition (IC50) came out at 5.39 µM. Moreover, in series [2], the “Selectivity Index” value is 161.01. The CC50 at 216 h in series [3] was 867 µM.
